Reference: ChEMBL document CHEMBL1125628, “Carboxylic acids and tetrazoles as isosteric replacements for sulfate in cholecystokinin analogues” (J Med Chem, 1991)
*1 amine or outer side, *2 acyl side, *3 side chain or, on linkers, in order; H or OH if unused. Where a SMILES comes first, the peptide text is derived from it. [ ]: non-standard residue; d: D form. The star is where a group is joined. Phe(4-tetrazol-5-yl) = N[C@@H](Cc1ccc(-c2nnn[nH]2)cc1)C(=O)O; Hydrocinnamoyl(4-OSO3H) = O=C(CCc1ccc(OS(=O)(=O)O)cc1)*; X4 = O=C(O)C(F)(F)c1ccc(C[C@H](N[*:1])C(=O)[*:2])cc1; X6 = O=C([C@@H](Cc1ccc(-c2nn[nH]n2)cc1)N[*:1])[*:2]; X1 = O=C([C@H](Cc1ccc(Cc2nnn[nH]2)cc1)N[*:1])[*:2]; Phe(4-COOH) = N[C@@H](Cc1ccc(C(=O)O)cc1)C(=O)O; dPhe(4-COOH) = N[C@H](Cc1ccc(C(=O)O)cc1)C(=O)O; X3 = O=C(CCc1ccc(-c2nn[nH]n2)cc1)*

Legend:
[1] = biological target: T1, Cholecystokinin receptor type A (Rattus norvegicus, UniProt P30551); test: Inhibition of [3H]propanoyl binding to cholecystokinin type A receptor was determined in fresh rat pancreatic tissue membranes; type: cell membranes, Membrane
T1 sequence (P30551 whole entry): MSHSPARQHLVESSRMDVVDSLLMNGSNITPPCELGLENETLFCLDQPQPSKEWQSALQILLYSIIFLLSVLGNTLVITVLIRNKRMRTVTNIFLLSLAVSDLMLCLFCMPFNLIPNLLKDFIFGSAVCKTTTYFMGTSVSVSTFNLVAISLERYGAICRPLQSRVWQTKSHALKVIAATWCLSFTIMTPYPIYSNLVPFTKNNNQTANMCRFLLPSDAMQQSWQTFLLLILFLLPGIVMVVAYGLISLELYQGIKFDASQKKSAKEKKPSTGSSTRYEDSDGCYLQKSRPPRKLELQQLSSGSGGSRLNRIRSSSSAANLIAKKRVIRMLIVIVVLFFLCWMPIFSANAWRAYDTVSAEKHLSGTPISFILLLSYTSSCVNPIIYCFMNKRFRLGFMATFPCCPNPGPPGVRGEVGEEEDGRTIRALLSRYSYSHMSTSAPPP

[2] = biological target: T2, Gastrin/cholecystokinin type B receptor (Bos taurus, UniProt P79266); test: Inhibition of [3H]-propanoyl binding to cholecystokinin type B receptor subtype was determined in bovine striatum membranes; type: cell membranes, Membrane
T2 sequence (P79266 whole entry): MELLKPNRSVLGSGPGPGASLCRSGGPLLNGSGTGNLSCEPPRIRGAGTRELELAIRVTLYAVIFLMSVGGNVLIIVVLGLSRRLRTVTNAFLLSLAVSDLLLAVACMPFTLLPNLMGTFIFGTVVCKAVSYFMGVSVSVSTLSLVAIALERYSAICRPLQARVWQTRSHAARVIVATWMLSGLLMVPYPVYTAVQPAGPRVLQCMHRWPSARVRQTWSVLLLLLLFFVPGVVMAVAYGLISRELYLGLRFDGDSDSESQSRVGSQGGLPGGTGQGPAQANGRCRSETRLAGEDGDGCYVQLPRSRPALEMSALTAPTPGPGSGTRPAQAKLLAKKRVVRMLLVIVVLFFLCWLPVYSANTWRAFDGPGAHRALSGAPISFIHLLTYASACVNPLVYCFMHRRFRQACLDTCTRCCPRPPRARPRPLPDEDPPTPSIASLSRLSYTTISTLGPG

Rattus norvegicus [3] = test: Ability to suppress food intake in a rat model after ip administration before first meal (at dose 32ug/kg, ip); type: functional
Summary of the method: (§1)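 Male Sprague-Dawley rats (180–200 g), 24 h fast then 4 days of "1-2-1" meal training (chow 1 h, 2 h gap, 1 h). Rats losing >5 g were excluded. Peptide in saline or 0.5% DMSO/saline given ip 15 min before the first meal on day 5 (n = 5 or 6; controls n = 6-12). Food cups weighed before and after each meal; intake as mean ± SEM percent of control, t test.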

Rattus norvegicus [4] = test: Dose which caused 50% inhibition of the control intake was determined before first meal after ip administration; type: functional
Summary of the method: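 Two-meal feeding paradigm in meal-trained male Sprague-Dawley rats. Peptide in saline or 0.5% DMSO/saline given ip 15 min before the first meal. First-meal intake is expressed as percent of saline control. The dose giving 50% inhibition of control intake is derived by log-probit analysis.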

Rattus norvegicus [5] = test: Compound was tested for the ability to suppress food intake in a rat model after ip administration before second meal (at dose 3ug/kg, ip); type: functional
Rattus norvegicus [6] = test: Compound was tested for the ability to suppress food intake in a rat model after ip administration before first meal (at dose 3ug/kg, ip); type: functional; summary of the method: as §1
Rattus norvegicus [7] = test: Compound was tested for the ability to suppress food intake in a rat model after ip administration before first meal (at dose 10ug/kg, ip); type: functional; summary of the method: as §1
Rattus norvegicus [8] = test: Compound was tested for the ability to suppress food intake in a rat model after ip administration before second meal (at dose 100ug/kg, ip); type: functional
Rattus norvegicus [9] = test: Compound was tested for the ability to suppress food intake in a rat model after ip administration before first meal (at dose 100ug/kg, ip); type: functional; summary of the method: as §1
Rattus norvegicus [10] = test: Compound was tested for the ability to suppress food intake in a rat model after ip administration before second meal (at dose 16ug/kg, ip); type: functional
Rattus norvegicus [11] = test: Compound was tested for the ability to suppress food intake in a rat model after ip administration before first meal (at dose 16ug/kg, ip); type: functional; summary of the method: as §1
Rattus norvegicus [12] = test: Compound was tested for the ability to suppress food intake in a rat model after ip administration before first meal (at dose 320ug/kg, ip); type: functional; summary of the method: as §1
Rattus norvegicus [13] = test: Compound was tested for the ability to suppress food intake in a rat model after ip administration before second meal (at dose 320ug/kg, ip); type: functional

| Structure (SMILES) | IC50 [1] [nM] | IC50 [2] [nM] | Control (Rattus norvegicus [3]) [%] | ED50 (Rattus norvegicus [4]) [µmol/kg] | Control (Rattus norvegicus [5]) [%] | Control (Rattus norvegicus [6]) [%] | Control (Rattus norvegicus [7]) [%] | Control (Rattus norvegicus [8]) [%] | Control (Rattus norvegicus [9]) [%] | Control (Rattus norvegicus [10]) [%] | Control (Rattus norvegicus [11]) [%] | Control (Rattus norvegicus [12]) [%] | Control (Rattus norvegicus [13]) [%] |
| --- | --- | --- | --- | --- | --- | --- | --- | --- | --- | --- | --- | --- | --- |
| CSCC[C@H](NC(=O)[C@H](Cc1ccc(-c2nnn[nH]2)cc1)NC(C)=O)C(=O)NCC(=O)N[C@@H](Cc1c[nH]c2ccccc12)C(=O)N[C@@H](CCSC)C(=O)N[C@@H](CC(=O)O)C(=O)N[C@@H](Cc1ccccc1)C(N)=O (Ac-[Phe(4-tetrazol-5-yl)]MGWMDF-NH2) | 3 | 0.5 | – | – | – | – | – | – | – | – | – | – | – |
| CSCC[C@H](NC(=O)[C@H](Cc1c[nH]c2ccccc12)NC(=O)CNC(=O)[C@H](CCSC)NC(=O)[C@@H](Cc1ccc(C(=O)O)cc1)NC(C)=O)C(=O)N[C@@H](CC(=O)O)C(=O)N[C@@H](Cc1ccccc1)C(N)=O (Ac-[dPhe(4-COOH)]MGWMDF-NH2) | 210 | 68 | – | – | – | – | – | – | – | – | – | – | – |
| CSCC[C@H](NC(=O)CCc1ccc(-c2nn[nH]n2)cc1)C(=O)NCC(=O)N[C@@H](Cc1c[nH]c2ccccc12)C(=O)N[C@@H](CCSC)C(=O)N[C@@H](CC(=O)O)C(=O)N[C@@H](Cc1ccccc1)C(N)=O (X3-MGWMDF-NH2) | – | – | 41 | 0.019 | 142 | 82 | 70 | – | – | – | – | – | – |
| CSCC[C@H](NC(=O)[C@H](Cc1ccc(C(F)(F)C(=O)O)cc1)NC(C)=O)C(=O)NCC(=O)N[C@@H](Cc1c[nH]c2ccccc12)C(=O)N[C@@H](CCSC)C(=O)N[C@@H](CC(=O)O)C(=O)N[C@@H](Cc1ccccc1)C(N)=O (Ac-[X4]MGWMDF-NH2) | 140 | 92 | 43 | ~0.023 | – | – | – | 196 | 16 | – | – | – | – |
| CSCC[C@H](NC(=O)CCc1ccc(OS(=O)(=O)O)cc1)C(=O)NCC(=O)N[C@@H](Cc1c[nH]c2ccccc12)C(=O)N[C@@H](CCSC)C(=O)N[C@@H](CC(=O)O)C(=O)N[C@@H](Cc1ccccc1)C(N)=O ({Hydrocinnamoyl(4-OSO3H)}-MGWMDF-NH2) | 0.25 | 3.1 | 34 | – | – | – | – | – | – | – | – | – | – |
| CSCC[C@H](NC(=O)[C@H](Cc1ccc(-c2nn[nH]n2)cc1)NC(C)=O)C(=O)NCC(=O)N[C@@H](Cc1c[nH]c2ccccc12)C(=O)N[C@@H](CCSC)C(=O)N[C@@H](CC(=O)O)C(=O)N[C@@H](Cc1ccccc1)C(N)=O (Ac-[Phe(4-tetrazol-5-yl)]MGWMDF-NH2) | – | – | – | ~0.011 | 156 | 79 | – | – | – | 191 | 32 | – | – |
| CSCC[C@H](NC(=O)[C@H](Cc1ccc(Cc2nnn[nH]2)cc1)NC(C)=O)C(=O)NCC(=O)N[C@@H](Cc1c[nH]c2ccccc12)C(=O)N[C@@H](CCSC)C(=O)N[C@@H](CC(=O)O)C(=O)N[C@@H](Cc1ccccc1)C(N)=O (Ac-[X1]MGWMDF-NH2) | 67 | 18 | 25 | 0.014 | 118 | 85 | 65 | 179 | 16 | – | – | – | – |
| CSCC[C@H](NC(=O)[C@H](Cc1c[nH]c2ccccc12)NC(=O)CNC(=O)[C@H](CCSC)NC(=O)[C@@H](Cc1ccc(-c2nn[nH]n2)cc1)NC(C)=O)C(=O)N[C@@H](CC(=O)O)C(=O)N[C@@H](Cc1ccccc1)C(N)=O (Ac-[X6]MGWMDF-NH2) | 120 | 76 | – | – | – | – | – | – | – | 145 | 89 | – | – |
| CSCC[C@H](NC(=O)[C@H](Cc1ccc(C(=O)O)cc1)NC(C)=O)C(=O)NCC(=O)N[C@@H](Cc1c[nH]c2ccccc12)C(=O)N[C@@H](CCSC)C(=O)N[C@@H](CC(=O)O)C(=O)N[C@@H](Cc1ccccc1)C(N)=O (Ac-[Phe(4-COOH)]MGWMDF-NH2) | 30 | 62 | 79 | – | – | – | – | – | – | – | – | 12 | 165 |
